10 compounds from ChEMBL document CHEMBL1141338, “Cytotoxic sesquiterpene lactones from Pseudoelephantopus spicatus” (J Nat Prod, 2007) can be followed below.

For one assay, the system named is HepG2. Put plainly: Cytotoxicity against human HepG2 cells. It counts as functional, cell-based. Put shortly:
(§1)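 Panel lines are HepG2 hepatocellular carcinoma, MDA-MB-231 breast carcinoma and A-549 lung carcinoma (human); cytotoxicity evaluated alongside Hep3B and MCF-7 in the same screen.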

The subject of a further assay is A549. Put plainly: Cytotoxicity against human A549 cells. It counts as functional, cell-based. In outline: as §1
For a further assay, the system named is MDA-MB-231. Put plainly: Cytotoxicity against human MDA-MB-231 cell. It counts as functional, cell-based. Put shortly:
as §1

Assay [1] can be described thus: Cytotoxicity against human Hep3B cells. Format: functional, cell-based, Hep 3B2. Put shortly: (§2)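 Human Hep3B hepatocellular carcinoma and MCF-7 breast carcinoma lines; cytotoxicity reported as IC50 in µg/mL; doxorubicin included as positive control.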
The next assay concerns MCF7. Description: Cytotoxicity against human MCF7 cells. It counts as functional, cell-based. In outline:
as §2

Values after ≈ are worked out from the molar mass of the structure shown.

In general, IC50 refers to the concentration that inhibits the measured activity by half. Higher therefore signals lower potency. Regarding `COCC1=C2/C(=C\[C@@]3(C)CC[C@](O)(O3)[C@@](C)(O)C[C@@H]2OC(C)=O)OC1=O`, the IC50 in the assay with HepG2, with A549 and in the assay on MDA-MB-231 was > 5 µg/mL throughout.
For the compound `COCC1=C2[C@@H](OC(C)=O)C[C@@](C)(OC(C)=O)[C@@]3(O)CC[C@@](C)(O)[C@H](OC(C)=O)[C@@]23OC1=O`, the IC50 in the assay on HepG2, with A549 and with MDA-MB-231 was > 5 µg/mL throughout.
The compound `COc1cccc2c1C(=O)c1c(O)c3c(c(O)c1C2=O)C[C@@](O)(C(=O)CO)C[C@@H]3O[C@H]1C[C@H](N)[C@H](O)[C@H](C)O1` [DOXORUBICIN] displayed an IC50 in assay [1] of 0.06 µg/mL (≈ 0.11 µM).
As to `CC(=O)OCC1=C2/C(=C\[C@@]3(C)CC[C@](O)(O3)[C@@](C)(O)C[C@@H]2O)OC1=O` [PITOCARPHIN D], the IC50 in the assay on HepG2, in the assay on A549 and in the assay with MDA-MB-231 was > 5 µg/mL throughout.
With `CC(=O)OCC1=C2[C@@H](OC(C)=O)C[C@@]3(C)O[C@]2(C[C@](C)(O)CCC3=O)OC1=O` [SPICATOLIDE A], the IC50 in the assay with HepG2, in the assay on A549 and in the assay with MDA-MB-231 was > 5 µg/mL in each case.
Take `C/C=C(\C)C(=O)O[C@H]1C[C@](C)(O)[C@]2(O)CC[C@](C)(/C=C3/OC(=O)C(COC)=C31)O2` [SPICATOLIDE E]: the IC50 with HepG2, in the assay on A549 and in the assay on MDA-MB-231 was > 5 µg/mL each time.
As for `COCC1=C2[C@@H](O)C[C@@]3(C)O[C@]2(C[C@](C)(O)CCC3=O)OC1=O` [SPICATOLIDE F], the IC50 in assay [1] was 3.2 µg/mL (≈ 9.81 µM); in the assay on HepG2, > 5 µg/mL; in the assay on A549, > 5 µg/mL; with MCF7 it was 2.4 µg/mL (≈ 7.35 µM); in the assay with MDA-MB-231, > 5 µg/mL.
On to `COCC1=C2[C@@H](OC(C)=O)C[C@@]3(C)O[C@@]2(OC1=O)[C@H](O)[C@@]1(C)CC[C@]3(O)O1` [SPICATOLIDE G], for which the IC50 is 6.1 µg/mL (≈ 15.9 µM) in assay [1]; > 5 µg/mL in the assay with HepG2; > 5 µg/mL in the assay with A549; 4.8 µg/mL (≈ 12.5 µM) with MCF7; > 5 µg/mL in the assay on MDA-MB-231.
As to `C=C1CC[C@@H]2[C@H](OC(=O)[C@H]2C)[C@H]2[C@H](C)OC(=O)C[C@@H]12` [SPICATOLIDE H], the IC50 in the assay with HepG2, in the assay with A549 and in the assay on MDA-MB-231 was > 5 µg/mL throughout.
Take `COCC1=C2/C(=C\[C@@]3(C)CC[C@](O)(O3)[C@@](C)(O)C[C@@H]2O)OC1=O` [SPICATOLIDES D]: the IC50 in assay [1] was 4.8 µg/mL (≈ 14.7 µM); in the assay with HepG2, > 5 µg/mL; with A549, > 5 µg/mL; in the assay with MCF7, 5.1 µg/mL (≈ 15.6 µM); with MDA-MB-231, > 5 µg/mL.
